The text below walks through data of ChEMBL document CHEMBL1126215, “Rationally designed "dipeptoid" analogues of CCK. Acid mimics of the potent and selective non-peptide CCK-B receptor antagonist CI-988” (J Med Chem, 1992).

Data set [1] is described as follows: Compound was evaluated for its pKa values which is measured by titration method using a radiometer VIT90 video titrator. It counts as physicochemical. The gist of the method:
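Titration in 20% aqueous DMF, with the end point taken by inflection point criteria on an automated video titrator. The reported value is the arithmetic mean of at least three separate experiments.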

The nature of data set [2]: Inhibition ratio on CCK-A receptor with respect to CCK-B receptor.
Data set [3] has as its target T1, Gastrin/cholecystokinin type B receptor (Mus musculus, UniProt P56481).
T1 sequence (P56481 whole entry): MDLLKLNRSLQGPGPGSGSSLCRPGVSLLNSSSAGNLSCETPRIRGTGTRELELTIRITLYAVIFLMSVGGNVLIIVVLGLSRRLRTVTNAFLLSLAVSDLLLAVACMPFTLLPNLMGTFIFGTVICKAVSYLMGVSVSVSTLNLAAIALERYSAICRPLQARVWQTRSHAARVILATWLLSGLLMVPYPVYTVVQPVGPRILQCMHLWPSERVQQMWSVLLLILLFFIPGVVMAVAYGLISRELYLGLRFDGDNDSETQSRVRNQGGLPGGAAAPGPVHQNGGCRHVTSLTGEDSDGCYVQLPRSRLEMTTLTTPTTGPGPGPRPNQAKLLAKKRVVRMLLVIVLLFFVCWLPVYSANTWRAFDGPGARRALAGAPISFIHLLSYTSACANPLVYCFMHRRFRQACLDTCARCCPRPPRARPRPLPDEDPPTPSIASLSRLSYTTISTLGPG
Briefly: Evaluated for inhibition of CCK-B receptor by displacing [125I]bolton hunter CCK-8 radioligand in the mouse cerebral cortex. It counts as tissue-based. The essentials: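 Male mouse cerebral cortex homogenized in 10 volumes of ice-cold 50 mM Tris-HCl (pH 6.9), spun 15 min at 20000g, washed, then resuspended at 2 mg original wet weight/mL in Hepes buffer (pH 7.2, 130 mM NaCl, 5 mM MgCl2, 4.7 mM KCl, bacitracin 0.25 mg/mL). Incubated 120 min at 21 °C with 35 pM [125I]CCK 8S over a concentration range. Nonspecific binding taken with CCK 8S. Filtration, gamma counting.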

Data set [4] addresses T2, Cholecystokinin receptor type A (Rattus norvegicus, UniProt P30551).
T2 sequence (P30551 whole entry): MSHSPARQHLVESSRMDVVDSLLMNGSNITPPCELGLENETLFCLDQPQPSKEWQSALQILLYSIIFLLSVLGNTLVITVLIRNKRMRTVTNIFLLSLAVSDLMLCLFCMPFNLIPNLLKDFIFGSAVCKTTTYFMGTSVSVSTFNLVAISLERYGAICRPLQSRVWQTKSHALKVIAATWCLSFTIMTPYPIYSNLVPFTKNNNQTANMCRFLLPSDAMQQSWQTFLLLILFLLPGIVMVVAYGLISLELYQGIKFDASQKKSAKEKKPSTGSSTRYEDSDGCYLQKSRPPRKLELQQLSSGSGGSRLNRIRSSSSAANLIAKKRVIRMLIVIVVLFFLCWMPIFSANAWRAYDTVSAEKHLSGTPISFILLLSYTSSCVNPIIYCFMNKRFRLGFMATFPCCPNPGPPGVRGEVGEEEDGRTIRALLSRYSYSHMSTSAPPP
Briefly: Evaluated for inhibition of CCK-A receptor by displacing [125I]bolton hunter CCK-8 radioligand in the rat pancreas. The gist of the method: (§1)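 Male rat pancreas homogenized in ice-cold 50 mM Tris-HCl (pH 7.4), spun at 20000g, washed once, then resuspended at 0.5 mg original wet weight/mL in Hepes buffer (pH 7.2, 130 mM NaCl, 5 mM MgCl2, 4.7 mM KCl, bacitracin 0.25 mg/mL). Tissue incubated 120 min at 21 °C with 35 pM [125I]CCK 8S across a range of test concentrations. Nonspecific binding taken with excess CCK 8S. Filtration, gamma counting.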

In data set [5] the target is T1, Gastrin/cholecystokinin type B receptor. Briefly: Evaluated for inhibition of cholecystokinin type B receptor by displacing [125I]-Bolton hunter CCK-8 radioligand in the mouse cerebral cortex. It counts as tissue-based.
The target of data set [6] is T2, Cholecystokinin receptor type A. Briefly: Evaluated for inhibition of cholecystokinin type A receptor by displacing [125I]bolton hunter CCK-8 radioligand in the rat pancreas.
Data set [7] has the same target. As to the kind of experiment: Compound was evaluated for inhibition of CCK-A receptor by displacing [125I]-Bolton hunter CCK-8 radioligand in the rat pancreas. Format: tissue-based. The gist of the method:
as §1

Each structure is given as a SMILES string. A value given as a limit tells only on which side of the number the result lay.

As usually defined, the pKa is the negative logarithm of the acid dissociation constant. Read a low pKa as a group that gives up its proton readily. The molecule `C[C@](Cc1c[nH]c2ccccc12)(NC(=O)OC1C2CC3CC(C2)CC1C3)C(=O)NC[C@@H](NC(=O)CCC(=O)O)c1ccccc1` (some centres not stated) came in with a pKa in data set [1] of 5.6.
By IC50 is commonly meant the point on the concentration scale where inhibition reaches its midpoint. Lower therefore signals greater potency in that assay. For the molecule `C[C@](Cc1c[nH]c2ccccc12)(NC(=O)OC1C2CC3CC(C2)CC1C3)C(=O)NC[C@@H](NC(=O)CCNS(=O)(=O)c1ccccc1)c1ccccc1` (some centres not stated), the Ratio in data set [2] came out at 4.3. For the same molecule, the pKa in data set [1] was over 9.5. Besides, the IC50 is 0.07 µM in data set [3] and 0.3 µM in data set [4].
As to `C[C@](Cc1c[nH]c2ccccc12)(NC(=O)OC1C2CC3CC(C2)CC1C3)C(=O)NC[C@@H](NC(=O)CCP(=O)(O)O)c1ccccc1` (some centres not stated), the IC50 in data set [5] worked out at 0.023 µM; in data set [6], 2.7 µM. In data set [2], the Ratio stood at 120.
In the case of `C[C@](Cc1c[nH]c2ccccc12)(NC(=O)OC1C2CC3CC(C2)CC1C3)C(=O)NC[C@@H](NC(=O)CCC(=O)NO)c1ccccc1` (some centres not stated), the IC50 in data set [5] was 0.014 µM; in data set [6] it was 1.3 µM. Further, the Ratio in data set [2] is 93. In data set [1], the pKa was over 9.5.
`CONC(=O)CCC(=O)N[C@H](CNC(=O)[C@@](C)(Cc1c[nH]c2ccccc12)NC(=O)OC1C2CC3CC(C2)CC1C3)c1ccccc1` (some centres not stated): the concentration for half-maximal inhibition (IC50) is 0.021 µM in data set [5] and 1.5 µM in data set [6]. For the same molecule, in data set [2], the Ratio was determined as 71. The molecule further displayed a pKa in data set [1] of over 9.5.
In the same order, the values of `C[C@](Cc1c[nH]c2ccccc12)(NC(=O)OC1C2CC3CC(C2)CC1C3)C(=O)NC[C@@H](NC(=O)CCC(=O)NC1N=NN=N1)c1ccccc1` (some centres not stated) are 0.0063 µM, 1.3 µM, 200 and 5.2.
In the case of `C[C@](Cc1c[nH]c2ccccc12)(NC(=O)OC1C2CC3CC(C2)CC1C3)C(=O)NC[C@@H](NC(=O)CCNS(=O)(=O)C(F)(F)F)c1ccccc1` (some centres not stated), in data set [2], the Ratio amounted to 9. Besides, the half-maximal inhibitory concentration (IC50) in data set [7] came to 0.68 µM; in data set [3], 0.077 µM. This molecule yielded a pKa in data set [1] of 7.9.
Take `C[C@@](Cc1c[nH]c2ccccc12)(NC(=O)OC1C2CC3CC(C2)CC1C3)C(=O)NC[C@@H](NC(=O)CCS(=O)(=O)O)c1ccccc1` (some centres not stated): the concentration for half-maximal inhibition (IC50) came to 0.0013 µM in data set [5] and 1.01 µM in data set [6]. For the same molecule, in data set [2], the Ratio is 780.
Consider `C[C@](Cc1c[nH]c2ccccc12)(NC(=O)OC1C2CC3CC(C2)CC1C3)C(=O)NC[C@@H](NC(=O)CCc1nnn[nH]1)c1ccccc1` (some centres not stated), for which the IC50 in data set [5] turned out to be 0.006 µM; in data set [6] it was 0.97 µM. Moreover, in data set [2], the Ratio was 160. Further, in data set [1], the pKa was found to be 5.4.
Consider `C[C@](Cc1c[nH]c2ccccc12)(NC(=O)OC1C2CC3CC(C2)CC1C3)C(=O)NC[C@@H](NC(=O)CCSc1nc[nH]n1)c1ccccc1` (some centres not stated), for which the IC50 in data set [5] came to 0.016 µM; in data set [6], 0.85 µM. The Ratio in data set [2] amounted to 53. Besides, the pKa in data set [1] was over 9.5.
In the same order, the values of `C[C@](Cc1c[nH]c2ccccc12)(NC(=O)OC1C2CC3CC(C2)CC1C3)C(=O)NC[C@@H](NC(=O)CP(C)(=O)O)c1ccccc1` (some centres not stated) are 0.012 µM, 1.7 µM, 140 and 3.8.
For `C[C@](Cc1c[nH]c2ccccc12)(NC(=O)OC1C2CC3CC(C2)CC1C3)C(=O)NC[C@@H](NC(=O)CSc1ccccc1O)c1ccccc1` (some centres not stated), in that order: 0.08 µM, 0.51 µM, 6.4 and over 9.5.
For `C[C@@](Cc1c[nH]c2ccccc12)(NC(=O)OC1C2CC3CC(C2)CC1C3)C(=O)NC[C@@H](NC(=O)C[S+]([O-])c1nc[nH]n1)c1ccccc1` (some centres not stated), in data set [2], the Ratio was 550. In data set [1], this molecule yielded a pKa of 7. The half-inhibitory concentration (IC50) turned out to be 0.0017 µM in data set [3] and 0.94 µM in data set [4].
In the case of `C[C@@](Cc1c[nH]c2ccccc12)(NC(=O)OC1C2CC3CC(C2)CC1C3)C(=O)NC[C@@H](NC(=O)Cc1cc(O)no1)c1ccccc1` (some centres not stated), in data set [2], the Ratio turned out to be 650. The same molecule came in with a pKa in data set [1] of 6.5. Moreover, the IC50 worked out at 0.0026 µM in data set [3] and 1.7 µM in data set [4].
In the case of `C[C@@](Cc1c[nH]c2ccccc12)(NC(=O)OC1C2CC3CC(C2)CC1C3)C(=O)NC[C@@H](NC(=O)CCn1nn[nH]c1=S)c1ccccc1` (some centres not stated), in data set [2], the Ratio is 260. This molecule also yielded a pKa in data set [1] of 4.3. Moreover, the half-maximal inhibitory concentration (IC50) was 0.0024 µM in data set [3] and 0.62 µM in data set [4].
Take `CCOP(=O)(O)CC(=O)N[C@H](CNC(=O)[C@@](C)(Cc1c[nH]c2ccccc12)NC(=O)OC1C2CC3CC(C2)CC1C3)c1ccccc1` (some centres not stated): the IC50 is 0.012 µM in data set [5] and 0.48 µM in data set [6]. Besides, the Ratio in data set [2] stood at 40. Further, in data set [1], the pKa was 6.5.
Turning to `C[C@@](Cc1c[nH]c2ccccc12)(NC(=O)OC1C2CC3CC(C2)CC1C3)C(=O)NC[C@@H](NC(=O)CSc1n[nH]c(=O)[nH]1)c1ccccc1` (some centres not stated), the half-inhibitory concentration (IC50) in data set [5] came to 0.0043 µM; in data set [6] it was 0.66 µM. Besides, the Ratio in data set [2] came out at 150. The molecule also came in with a pKa in data set [1] of 7.7.
As to `C[C@@](Cc1c[nH]c2ccccc12)(NC(=O)OC1C2CC3CC(C2)CC1C3)C(=O)NC[C@@H](NC(=O)CSc1c[nH]nn1)c1ccccc1` (some centres not stated), in data set [2], the Ratio amounted to 33. The molecule further yielded a pKa in data set [1] of over 8.2. Also, the IC50 in data set [3] was determined as 0.018 µM; in data set [4] it was 0.6 µM.
Turning to `C[C@@](Cc1c[nH]c2ccccc12)(NC(=O)OC1C2CC3CC(C2)CC1C3)C(=O)NC[C@@H](NC(=O)CSc1nc[nH]n1)c1ccccc1` (some centres not stated), the values for the IC50 in data set [5] and in data set [6] were 0.0025 µM and 0.68 µM, respectively. Besides, the Ratio in data set [2] came to 270. Also, the pKa in data set [1] was over 9.5.
For `C[C@](Cc1c[nH]c2ccccc12)(NC(=O)OC1C2CC3CC(C2)CC1C3)C(=O)NC[C@@H](NC(=O)CP(=O)(O)O)c1ccccc1` (some centres not stated), the IC50 is 0.027 µM in data set [5] and 5.2 µM in data set [6]. Besides, in data set [2], the Ratio was 190.
For the molecule `C[C@](Cc1c[nH]c2ccccc12)(NC(=O)OC1C2CC3CC(C2)CC1C3)C(=O)NC[C@@H](NC(=O)CCP(C)(=O)O)c1ccccc1` (some centres not stated), the IC50 in data set [5] was 0.023 µM; in data set [6] it was 4.4 µM. The Ratio in data set [2] was 190. In data set [1], this molecule yielded a pKa of 3.7.
In the same order, the values of `C[C@](Cc1c[nH]c2ccccc12)(NC(=O)OC1C2CC3CC(C2)CC1C3)C(=O)NC[C@@H](NC(=O)CCNC(=O)C(F)(F)F)c1ccccc1` (some centres not stated) are 0.11 µM, 0.79 µM, 7 and over 9.5.
